High-throughput results: PubChem, several laboratories
Only some compounds are listed: those with a hit (about 5.4% of all), similar ones and a draw of the others.
PostGolgi yeast = growth inhibition of a yeast mutant, post-Golgi transport screen; post-Golgi transport phenotypic cell assay; inhibition, % at 10 µM; 98,000 compounds, 0.9% hits; AID 739;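 note: yeast cells grown in 1536-well plates; yeast grown about 18 h at 30C before absorbance read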
tolC growth inh = growth inhibitors of E. coli BW25113 tolC mutant. AID 573. 65,000 compounds, 2.2% hits. growth inhibition, % at 10 µM (by protocol). OD615;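 active = growth inhibition at or above a cutoff equal to the mean over every tested compound plus 3 SD, cut at about 60% in these data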;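 note: growth measured after 20 h incubation at 37 °C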
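Doses: one dose of 10 µM final / Material: E. coli BW25113 ΔtolC::kan, tolC deletion mutant strain / Buffer or medium: LB with kanamycin 50 µg/mL / Evaluation: percent growth inhibition / Detection: optical density read at 615 nm / Incubation: 37 °C, 20 h exposure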
PLAP act = human PLAP activation. P05187. purified PLAP enzyme, luminescent substrate read-out; stronger effect = higher value. activation fold at 20 µM. 96,000 compounds, 1.2% hits. AID 696; in the data active = activation fold above about 2
Target sequence (P05187 whole entry, looked up): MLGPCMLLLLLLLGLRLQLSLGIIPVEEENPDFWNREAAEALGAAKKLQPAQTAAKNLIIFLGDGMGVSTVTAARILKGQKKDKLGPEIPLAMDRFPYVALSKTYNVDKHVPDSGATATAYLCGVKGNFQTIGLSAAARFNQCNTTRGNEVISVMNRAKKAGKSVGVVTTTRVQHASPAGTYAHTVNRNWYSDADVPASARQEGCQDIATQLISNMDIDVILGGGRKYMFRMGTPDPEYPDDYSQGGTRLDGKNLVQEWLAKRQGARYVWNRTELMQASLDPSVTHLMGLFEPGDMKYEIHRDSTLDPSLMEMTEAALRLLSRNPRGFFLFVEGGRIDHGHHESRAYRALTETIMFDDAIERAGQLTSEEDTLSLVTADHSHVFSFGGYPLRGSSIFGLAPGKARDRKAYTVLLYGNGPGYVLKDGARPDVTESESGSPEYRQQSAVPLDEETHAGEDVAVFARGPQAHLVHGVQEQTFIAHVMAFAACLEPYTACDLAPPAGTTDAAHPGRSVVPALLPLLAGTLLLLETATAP
HePTP inh = human HePTP phosphatase inhibition. recombinant HePTP phosphatase activity, OD absorbance. AID 521. inhibition, % at 20 µM. P35236. 110,000 compounds, 0.64% hits; in the data active = inhibition above about 50%;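 note: plate controls were vehicle for no effect and reference inhibitor for full effect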
PostGolgi ctrl = growth of the yeast control strain, post-Golgi counter-screen; AID 738; 98,000 compounds, 5% hits; efflux-deficient yeast background strain, growth absorbance A615, 16 h; inhibition, % at 10 µM
E coli WT exp = growth inhibitors of E. coli BW25113 wild type. OD600 absorbance. growth inhibition, % at 100 µM. 98,000 compounds, 0.15% hits;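 active = growth inhibition above about 50% at one test dose, limit read from the data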;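 note: growth measured after 20 h incubation at 37 °C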
Active calls of the source: *. Cut-off read from the data, not from the text of the source, unless noted: active = inhibition above about 30%; inactive = the rest.

For COc1ccc(OC)c(NC(=O)CC(c2ccccc2)c2ccccc2)c1 the results were HePTP inh -2.3.
COc1ccc(C(=O)CC(Nc2ccc(C)c(Cl)c2)c2ccccc2)cc1 (stereo not given) was read as HePTP inh 1.4.
CCOc1cc(/C=C2/SC(=S)N(Cc3ccccc3)C2=O)ccc1OCc1ccccc1 was read as HePTP inh 9.1.
`O=C(Nc1ccc(-c2ccc(Cl)cc2)cc1)c1ccco1` gave HePTP inh -8.8.
Screening O=C(c1cccs1)N(Cc1nc2sc3c(c2c(=O)[nH]1)CCCC3)C1CCCC1 returned PostGolgi yeast 8.9, tolC growth inh 89.5*, PLAP act 1.6, HePTP inh 3.0, PostGolgi ctrl 10.8 and E coli WT exp -9.0.
`CCOC(=O)C1CCN(C(c2cccc(F)c2)c2sc3nc(C)nn3c2O)CC1` (stereo not given) gave PostGolgi yeast 4.9, tolC growth inh -5.5, HePTP inh -2.8, PostGolgi ctrl 37.1* and E coli WT exp 6.0.
O=C(CSc1ccc(Cl)cc1)N1CCN(c2ccc(Cl)cc2[N+](=O)[O-])CC1 was read as PostGolgi yeast 1.9, PLAP act 1, PostGolgi ctrl 71.5* and E coli WT exp -14.0.
For Clc1ccc(-c2noc(CN3CCCC3)n2)cc1 the results were PostGolgi yeast -1.1, tolC growth inh -0.5, PLAP act 1.1, HePTP inh 4.0, PostGolgi ctrl 37.1* and E coli WT exp 13.0.
Screening COc1cccc(C2=NN(C(=O)c3ccncc3)C(O)(C(F)(F)F)C2)c1 (stereo not given) returned HePTP inh 4.3.
For COc1ccc(S(=O)(=O)CCC(=O)O)cc1 the results were PostGolgi yeast 0.6, tolC growth inh -4.7, PLAP act 0.9, HePTP inh 10.6, PostGolgi ctrl 33.7* and E coli WT exp -3.0.
`CCNC(=S)NNC(=O)c1cc(C2CC2)nc2ccccc12` gave PostGolgi yeast -13.6, PLAP act 2.1*, PostGolgi ctrl 2.2 and E coli WT exp 4.0.
Cc1[nH][nH]c(=O)c1C(c1ccc(F)cc1)C(C#N)C#N (stereo not given) was read as HePTP inh -0.6.
For COc1cc(C(=O)NCc2cccc3ccccc23)cc(OC)c1OC the results were HePTP inh 3.7.
Screening O=C(Cc1ccccc1)Nc1nc(-c2cccs2)cs1 returned PostGolgi yeast -7.6, tolC growth inh 39.9, PLAP act 1.2, HePTP inh 5.2, PostGolgi ctrl -1.4 and E coli WT exp 2.0.
`COc1ccc(-c2nnc(NC(=O)c3ccc(S(=O)(=O)N4COCC4(C)C)cc3)o2)cc1` gave PostGolgi yeast 23.0, tolC growth inh 99.7*, PLAP act 1.5, HePTP inh 7.4, PostGolgi ctrl 27.3 and E coli WT exp -16.0.
`O=C(Nc1ccc2c(c1)OCO2)Nc1ccc(Cl)cc1Cl` gave PostGolgi yeast -6.0, PLAP act 0.8, PostGolgi ctrl 4.8 and E coli WT exp -8.0.
`O=C(Nc1ccc2nn(-c3ccc(F)cc3)nc2c1)c1ccc(Br)o1` gave HePTP inh 81.1*.
For COc1ccc(C(=O)N/C(=C\c2ccc(-c3cccc([N+](=O)[O-])c3)o2)C(=O)NCc2ccco2)cc1 the results were HePTP inh -20.4.
For CC(=O)c1ccc(NC(=O)C2CC=C(C)CC2C(=O)O)cc1 (stereo not given) the results were HePTP inh 9.6.
`O=c1[nH]c2cccc(Cl)c2n(CCNc2ncc(C(F)(F)F)cc2Cl)c1=O` gave PostGolgi yeast -0.6, PLAP act 1, PostGolgi ctrl -8.9 and E coli WT exp 5.0.
`Cc1ccc(-n2cnc(N=CN(C)C)c2C(=O)c2ccccc2)cc1` gave HePTP inh 9.3.
Screening CCN1CCN(c2nc3ccccc3nc2C(C#N)S(=O)(=O)c2ccc(C)cc2)CC1 (stereo not given) returned PostGolgi yeast -2.8, PLAP act 1.5, PostGolgi ctrl 13.9 and E coli WT exp -10.0.
Clc1cccc(-c2cc3nc4c(c(N5CCOCC5)n3n2)CCCC4)c1 was read as PostGolgi yeast -1.2, tolC growth inh 25.2, PLAP act 1.8, HePTP inh -10.9, PostGolgi ctrl 88.1* and E coli WT exp -4.0.
`CCOC(=O)N1CCN(CC(O)COc2ccccc2C(C)CC)CC1` (stereo not given) gave PostGolgi yeast 50.3*, tolC growth inh -6.7, PLAP act 1.6, HePTP inh 7.4, PostGolgi ctrl 26.2 and E coli WT exp 2.0.
CC1(C)C(C=C(Cl)Cl)C1C(=O)N1CCN(c2ccccc2)CC1 (stereo not given) was read as PostGolgi yeast 2.9, tolC growth inh 43.8, PLAP act 0.9, HePTP inh 3.0, PostGolgi ctrl 70.5* and E coli WT exp -12.0.
Cc1cc(OCC(=O)N2CCCCC2)ccc1Br was read as HePTP inh -0.5.
Cc1nc(SCC(=O)N2CCN(c3ccccc3)CC2)c2oc3ccccc3c2n1 was read as PostGolgi yeast 0.3, tolC growth inh 45.6, PLAP act 1.5, HePTP inh 2.4, PostGolgi ctrl 34.9* and E coli WT exp -4.0.
Screening Cc1oc(-c2ccccc2F)nc1CN1CCC(C(=O)NC2CCCCCCC2)CC1 returned PostGolgi yeast -1.4, tolC growth inh 16.1, PLAP act 2*, HePTP inh 3.7, PostGolgi ctrl 5.2 and E coli WT exp 2.0.
Screening O=C(CCc1ccccc1)NCCN1CCOCC1 returned HePTP inh -0.5.
Screening Cc1ccc(-c2noc(CN3CCN(c4ccccc4F)CC3)n2)cc1 returned PostGolgi yeast -3.7, tolC growth inh 84.4*, PLAP act 0.9, HePTP inh 5.9, PostGolgi ctrl -2.8 and E coli WT exp 4.0.
Screening O=C1NN(c2ccc(F)c(Cl)c2)C(=O)/C1=C\c1ccco1 returned HePTP inh 98.9*.
For COc1ccc2nc(NCCCNC(=O)c3cc(OC)c(OC)c(OC)c3)c(C#N)cc2c1 the results were PostGolgi yeast 33.9*, tolC growth inh 8.0, PLAP act 2.4*, HePTP inh 8.4, PostGolgi ctrl 3.0 and E coli WT exp 7.0.
Screening COC(=O)c1sccc1NC(=O)Nc1cccc(Cl)c1Cl returned PostGolgi yeast -2.9, PLAP act 1, PostGolgi ctrl 33.6* and E coli WT exp -6.0.
